HDAC3 inh – inhibitors of human histone deacetylase 3 | recombinant HDAC3, fluorogenic peptide/trypsin coupled, fluorescence | 0.15% of 320,000 active | O15379 | inhibition, % at 8.3 µM; in the data active = inhibition above about 26%, passing the limit was not always enough
UCH37 DUB inh – blocks the human deubiquitinase UCH37; Q9Y5K5; purified proteasome/UCH37, Ub-AMC cleavage fluorescence; inhibition, % (concentration not given with the values); 0.33% of 330,000 active;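 active = mean inhibition over replicate wells above about 20%, limit read from the data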;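 also: 0% = compound-free wells with enzyme and 100% = wells lacking proteasome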
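system = Proteasome-associated human UCH37 deubiquitinase | amount = 0.15 nM proteasome as dispensed | medium = pH 7.4 Tris-HCl (50 mM) with ovalbumin, ATP-MgCl2, DTT | incubation = 30 min preincubation with enzyme, 25 min cleavage at room temperature | detection = AMC fluorescence 355/460 nm | read-out basis = percent inhibition | controls = no-proteasome and no-compound wells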
ALR inh – human ALR oxidase inhibition via reduced H2O2. P55789. purified ALR, DTT oxidation, H2O2 HRP-luminol luminescence. inhibition, % (no concentration beside the values). 3.8% of 290,000 active. AID 485317;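 active = mean replicate inhibition above about 79%, with every replicate also reaching it, limit read from the data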
Target sequence (P55789 whole entry, looked up): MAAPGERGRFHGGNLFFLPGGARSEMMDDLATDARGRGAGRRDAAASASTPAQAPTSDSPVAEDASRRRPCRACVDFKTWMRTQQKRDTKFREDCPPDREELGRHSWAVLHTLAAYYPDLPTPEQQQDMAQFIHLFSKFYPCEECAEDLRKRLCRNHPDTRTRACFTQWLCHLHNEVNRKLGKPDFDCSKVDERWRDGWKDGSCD
Rtt109 HAT inh – blocks Candida albicans Rtt109/Vps75 acetyltransferase activity; 0.16% of 330,000 active; inhibition, % at 34.9 µM; purified Rtt109/Vps75, ThioGlo CoA-SH fluorescence, 4 h; AID 540336;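 active = inhibition of at least 50% in every replicate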
PfM18AAP inh-1 – PfM18AAP enzyme inhibition; inhibition, % at 7.35 µM; 1.2% of 290,000 active; recombinant PfM18AAP, H-Glu-NHMec fluorogenic cleavage; AID 1822;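 active = inhibition above the campaign mean inhibition over all tested compounds plus 3 SD, cut at about 28% in these data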;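 also: 0% = plate median of test compound wells and 100% = 2 mM ZnCl2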
FAS TE block – inhibitors of human fatty acid synthase thioesterase domain. P49327. recombinant FAS-TE, OMFH fluorogenic substrate, fluorescence endpoint. inhibition, % at 15 µM. 0.67% of 360,000 active;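 active = compounds whose normalised, plate-corrected inhibition of enzyme fluorescence in the single-dose primary screen is 50% or more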;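 also: 0% = DMSO with enzyme and 100% = substrate without enzyme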
PfM18AAP inh-2 – confirmation of Plasmodium falciparum M18 aspartyl aminopeptidase inhibitors; AID 2170; 28% of 2,400 active; inhibition, % at 7.35 µM; recombinant PfM18AAP, H-Glu-NHMec fluorogenic cleavage; shares compounds with PfM18AAP inh-1;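 active = mean inhibition over replicate wells above the hit cutoff set for the earlier primary screen, cut at about 29% in these data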;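 also: 0% = median of test compound wells and 100% = 2 mM ZnCl2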
CTSL1 confirm – Cathepsin L (human) inhibition, confirmation. inhibition, % at 5.96 µM. 2,400 tested, under 10 active. shares compounds with PfM18AAP inh-1. purified cathepsin L1, Z-Leu-Arg-MCA fluorescence;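 active = average inhibition across replicates above the hit cutoff set in the earlier primary screen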;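 also: 0% = median of test compound wells and 100% = Z-Phe-Ala-diazomethylketone 1 µM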
Target sequence (P07711 whole entry, looked up): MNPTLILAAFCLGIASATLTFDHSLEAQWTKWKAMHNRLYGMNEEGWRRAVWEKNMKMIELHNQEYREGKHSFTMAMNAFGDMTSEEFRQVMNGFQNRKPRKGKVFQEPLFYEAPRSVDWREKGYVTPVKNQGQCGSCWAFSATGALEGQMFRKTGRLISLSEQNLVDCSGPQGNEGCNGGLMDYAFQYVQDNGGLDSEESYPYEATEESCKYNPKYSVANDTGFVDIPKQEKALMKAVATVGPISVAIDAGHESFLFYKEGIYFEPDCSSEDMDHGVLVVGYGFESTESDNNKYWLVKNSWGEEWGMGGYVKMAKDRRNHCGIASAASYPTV
* marks the source's active call; other numbers are inactive results; ? = inconclusive; . = not tested or not shown. Sampled rows, rich in hits. Any-hit rate of the full collection: about 4.6%.

SMILES	HDAC3 inh	UCH37 DUB inh	ALR inh	Rtt109 HAT inh	PfM18AAP inh-1	FAS TE block	PfM18AAP inh-2	CTSL1 confirm
O=C(COC(=O)c1ccc(Br)o1)NCc1ccc(F)cc1	-3	2	-3	8	.	-5	.	.
O=C1c2ccccc2C(=O)N1CCCCN(C(=O)c1ccc([N+](=O)[O-])cc1)c1ccc(Cl)cc1	0	-1	3	-5	-10	-45	.	.
O=C(NN=Cc1ccc([N+](=O)[O-])cc1)c1cc(C2CC2)[nH]n1	.	7	.	.	.	.	.	.
COC(=O)c1nc(NNC(=O)c2ccccc2)sc1-c1ccccc1	5	1	13	-5	46*	-42	10	-2
COc1cc(Cl)c(C)cc1NC(=O)COc1ccccc1[N+](=O)[O-]	0	4	.	6	-3	-1	.	.
Cn1c(N/N=C/c2c[nH]c3ccccc23)nc2ccccc21	11	.	98*	20	54*	0	7	5
CC(=O)C(=NNc1ccccc1[N+](=O)[O-])N1CCCc2ccccc21	.	5	.	.	.	.	.	.
COc1ccccc1/C=C/C=NNC(=O)CCn1cnc2ccccc21	.	3	.	.	.	.	.	.
Cc1nc2sc(C#N)c(N)c2c2c1CCCC2	-8	-84	-1	1	-3	2	.	.
c1ccc(NCc2ccncc2)cc1	-1	1	4	-11	4	-9	.	.
CC(C)(C)c1ccc(C(=O)NC(=S)Nc2nc3c(s2)CCCC3)cc1	3	5	-3	.	-11	32	.	.
O=C(OCc1csc(-c2ccccc2)n1)c1cccs1	5	7	-23	8	-1	8	.	.
CC1(C(=O)CSc2ncn[nH]2)CCC(=O)O1 (stereo unspecified)	13	.	10	.	58*	.	70*	-2
COc1ccc(/C=N\NC(=O)c2cc(O)c(O)c(O)c2)cc1COc1ccc(C(=O)OCC(C)C)cc1	0	.	8	-2	32*	-17	-7	-1
COc1ccc(/C=C/C(=O)Nn2cnnc2)cc1	-1	2	3	-1	80*	-10	71*	4
CN(C)c1ccc(C=NNC(=O)C2COc3ccccc3O2)o1 (stereo unspecified)	.	-3	.	.	.	.	.	.
CCOC(=O)c1cc(-c2ccccc2)nc2nc(N3CCCCC3)sc12	-2	.	2	-26	0	8	.	.
CCOc1ccccc1CNc1ccc(N2CCOCC2)c(C(=O)O)c1	-2	-17	3	-3	4	-6	.	.
O=C(Nc1ccccc1C(=O)O)c1cccc(N2C(=O)c3ccccc3C2=O)c1	11	6	10	-6	0	-5	.	.
NNc1nc(-c2ccccc2Cl)c2cc(Br)ccc2n1	-5	3	-6	-3	32*	-2	-15	8
COC(=O)c1ccc(CON=Cc2ccc(OC)cc2OC)cc1	.	4	.	.	.	.	.	.
S=c1[nH]nc(C2CCCCC2)n1N=Cc1cccs1	.	6	.	.	.	.	.	.
COc1ccc(NC(=O)CCC(=O)NN=Cc2ccncc2)cc1	.	1	.	.	.	.	.	.
O=C(Nc1cccc([N+](=O)[O-])c1)C1C2CCCCC21 (stereo unspecified)	1	2	3	1	-11	22	.	.
Cc1ccc(NNC(=O)c2ccc(Cl)cc2)nn1	1	2	2	-1	33*	3	1	1
SMILES	HDAC3 inh	UCH37 DUB inh	ALR inh	Rtt109 HAT inh	PfM18AAP inh-1	FAS TE block	PfM18AAP inh-2	CTSL1 confirm
CC(CC(=O)Nc1ccc(C)c(Cl)c1)=NNC(=O)c1ccco1	.	5	.	.	.	.	.	.
C=CCc1cccc(CNc2ccc(S(=O)(=O)Nc3nccnc3OC)cc2)c1O	1	3	2	4	8	-3	.	.
O=C(O)c1ccccc1C(=O)Nc1n[nH]c(=S)s1	?	3	54	-6	63*	-7	9	-3
Cc1ccc(/C=C2\SC(=S)N(/N=C/c3cc([N+](=O)[O-])ccc3O)C2=O)o1	10	.	98*	3	40*	19	-5	7
O=C(CNC(=O)c1ccccc1)NCCc1ccc(O)c(O)c1	4	.	.	-4	84*	-1	73*	-5
Nc1cc2c(cc1O)CCCC2	1	2	15	-1	33*	-5	58*	1
CCOC(=O)C1=C(C)NC(=S)NC1c1ccco1 (stereo unspecified)	8	3	.	-8	35*	-3	-28	7
O=C(c1ccc(S(=O)(=O)N2CCCC2)cc1)N1CCC(CN2C(=O)c3cccc4cccc(c34)C2=O)CC1	3	-6	-4	-2	-6	3	.	.
NS(=O)(=O)c1ccc(NC(=S)NC2CCCC2)cc1	7	-1	8	3	46*	-11	7	-4
CN1/C(=C/C(=O)c2cccs2)Sc2ccccc21	1	-22	12	0	49*	-1	-16	1
Cc1c(Cl)cccc1NC(=O)c1ncn[nH]1	-8	2	-1	-1	37*	-13	36*	0
O=c1oc2ccccc2c(NCc2ccccc2)c1[N+](=O)[O-]	4	6	6	1	4	8	.	.
O=C(COC(=O)c1ccc(O)cc1)NC(=O)NCc1ccccc1	2	1	.	2	.	-7	.	.
CC(=NNC(=S)Nc1cccc(C)c1)c1cccc([N+](=O)[O-])c1	.	-1	.	.	.	.	.	.
O=C(O)c1cn[nH]c1-n1cnnn1	-4	1	-16	1	65*	-12	65*	-6
O=C(CSc1ncn[nH]1)CSc1ncn[nH]1	37*	-2	94*	-1	48*	-4	19	-8
COc1ccc(Cl)cc1NC(=O)Nn1cnnc1	-6	1	-14	-8	81*	-15	74*	2
CC/C(Cc1ccccc1)=N\NC(=O)c1cc([N+](=O)[O-])cc([N+](=O)[O-])c1	8	.	-36	-2	41*	29	11	2
Cc1ccc(NC(=O)Nn2cnnc2)cc1	5	1	-25	-1	45*	-4	37*	1
O=Cc1ccc(O)c(O)c1	3	6	99*	3	48*	-6	31*	-1
c1cc2c(cc1NC1CCCCCC1)OCO2	14	1	26	3	53*	0	28	-2
COc1ccc2nc(C)cc(SCC(=O)Nc3c(C)cc(C)cc3C)c2c1	-9	-2	.	2	-1	-15	.	.
